Active and inactive are the calls of the source. The rule behind the calls is not given here.

We go through 36 compounds from ChEMBL document CHEMBL1143384, “Discovery of novel inhibitors of Trypanosoma cruzi trans-sialidase from in silico screening” (Bioorg Med Chem Lett, 2009).

Test [1] deals with T1, Trans-sialidase (Trypanosoma cruzi) (UniProt Q26966).
T1 sequence (whole entry): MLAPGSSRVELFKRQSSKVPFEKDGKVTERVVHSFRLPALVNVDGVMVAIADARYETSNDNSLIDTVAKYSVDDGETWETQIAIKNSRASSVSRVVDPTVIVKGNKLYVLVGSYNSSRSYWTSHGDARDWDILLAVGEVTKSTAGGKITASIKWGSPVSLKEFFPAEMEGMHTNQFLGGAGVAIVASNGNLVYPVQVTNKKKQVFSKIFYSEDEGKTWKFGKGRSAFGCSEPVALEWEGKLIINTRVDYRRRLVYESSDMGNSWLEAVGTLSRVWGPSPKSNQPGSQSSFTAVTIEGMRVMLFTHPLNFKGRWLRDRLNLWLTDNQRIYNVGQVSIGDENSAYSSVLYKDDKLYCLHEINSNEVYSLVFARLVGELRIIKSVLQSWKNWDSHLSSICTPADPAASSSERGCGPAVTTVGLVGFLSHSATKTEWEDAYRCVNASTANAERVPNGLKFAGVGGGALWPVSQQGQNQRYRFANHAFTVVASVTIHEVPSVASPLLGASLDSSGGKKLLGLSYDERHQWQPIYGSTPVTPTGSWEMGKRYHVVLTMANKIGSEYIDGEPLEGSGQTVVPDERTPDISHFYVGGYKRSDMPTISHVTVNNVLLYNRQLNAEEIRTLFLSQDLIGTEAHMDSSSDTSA
The test can be described thus: Inhibition of Trypanosoma cruzi trans-Sialidase at 1 mM by MuNANA assay. In outline:
(§1)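 Recombinant TcTS in a continuous fluorimetric assay in 96-well format, with 4-methylumbelliferyl sialoside (MuNANA) as substrate, following sialic acid hydrolysis. Compounds were first screened at 1 mM, or at the highest concentration their solubility allowed, in triplicate. IC50 was then determined in the same assay for compounds inhibiting more than 50%.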

Test [2] has as its target T2, Trans-sialidase (Trypanosoma cruzi, UniProt Q26966).
T2 sequence (Q26966 whole entry): T1 sequence (whole entry)
The test can be described thus: Inhibition of Trypanosoma cruzi trans-Sialidase by MuNANA assay. In outline:
as §1

Test [3] deals with T1, Trans-sialidase (Trypanosoma cruzi). The test is described as follows: Inhibition of Trypanosoma cruzi trans-Sialidase at 0.5 mM by MuNANA assay. The gist of the method: as §1
Test [4] has as its target T2, Trans-sialidase. The test is described as follows: Inhibition of Trypanosoma cruzi trans-Sialidase by TIA assay. The gist of the method: (§2)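 Trans-sialidase inhibition assay (TIA), which measures sialic acid transfer from sialyllactose as donor to 14C-radiolabelled lactose as acceptor.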
For test [5], the target named is T1, Trans-sialidase (Trypanosoma cruzi). The test can be described thus: Inhibition of Trypanosoma cruzi trans-Sialidase at 0.1 mM by MuNANA assay. In outline:
as §1

In test [6] the target is T2, Trans-sialidase. The test can be described thus: Inhibition of Trypanosoma cruzi trans-Sialidase. The gist of the method:
as §1

The target in test [7] is T1, Trans-sialidase (Trypanosoma cruzi). The test can be described thus: Inhibition of Trypanosoma cruzi trans-Sialidase at 0.025 mM by MuNANA assay. The gist of the method: as §1
The target is the same in test [8]. The test can be described thus: Inhibition of Trypanosoma cruzi trans-Sialidase at 0.01 mM by MuNANA assay. In outline:
as §1

Test [9] has the same target. The test is described as follows: Inhibition of Trypanosoma cruzi trans-Sialidase at 1 mM by TIA assay. The gist of the method:
as §2

The target is the same in test [10]. The test is described as follows: Inhibition of Trypanosoma cruzi trans-Sialidase at 0.05 mM by MuNANA assay. The gist of the method: as §1
Test [11] has the same target. The test can be described thus: Inhibition of Trypanosoma cruzi trans-Sialidase at 0.125 mM by MuNANA assay. In outline:
as §1

`O=C(O)C/C(=C\c1cccc(F)c1)c1nc2ccccc2s1` registered an inhibition in test [1] of 94%. In addition, in test [2], the 50% inhibitory concentration (IC50) was found to be 120 µM.

Regarding `COc1ccc(C(CC(=O)O)NC(=O)COc2cc(C)ccc2C)cc1OC` (stereo unspecified), the inhibition in [1] was found to be 30%.

In test [1], `CCCOC(=O)c1c(NC(=O)C2CCCCC2C(=O)O)sc(C)c1C` (stereo unspecified) showed an inhibition of 87%. The same compound displayed an IC50 in test [2] of 210 µM.

Take `COc1ccc(/C=C(\CC(=O)O)c2nc3ccccc3s2)cc1OC`: the inhibition in test [3] worked out at 84%. In test [2], this compound yielded an IC50 of 180 µM.

Compound `O=C(O)C/C(=C\c1cccc(O)c1)c1nc2ccccc2s1` gave an IC50 in [4] of 520 µM. The compound also came in with an inhibition in test [5] of 30%.

Turning to `Cc1ccc(C)c(/C=C(\CC(=O)O)c2nc3ccccc3s2)c1`, the inhibition in test [1] was found to be 91%. In test [2], the IC50 was 120 µM.

As to `CC(=O)c1sc(C(C)(C)C)cc1NC(=O)c1ccccc1C(=O)O`, the inhibition in test [1] turned out to be 84%. Besides, it took 270 µM to reach half-maximal inhibition in test [2] (IC50).

On to `CC(=O)Nc1ccc(C(=O)O)nc1N`, for which, in [6], the IC50 turned out to be 440 µM.

In turn, `COc1ccc(CC(=O)Nc2ccc(S(=O)(=O)Nc3nc(C)cc(C)n3)cc2)cc1` yielded an inhibition in [3] of 42%.

For the compound `O=C(O)CC(C(=O)Nc1cc(C(F)(F)F)cc(C(F)(F)F)c1)C1=CCCCC1` (stereo unspecified), the inhibition in [1] amounted to 32%.

In test [1], `COC(=O)c1ccc(Oc2ccc(C(F)(F)F)cc2NC(=O)c2ccccc2C(=O)O)s1` displayed an inhibition of 21%.

For `OC[C@H]1O[C@@H](O[C@@H]2[C@@H](CO)O[C@](O)(CO)[C@H]2O)[C@H](O)[C@@H](O)[C@H]1O` [LACTULOSE], half-maximal inhibition in [6] (IC50) required 570 µM.

The compound `COc1cc(C2C(C(=O)c3ccc4c(c3)OCCO4)=C(O)C(=O)N2CCCN(C)C)cc(OC)c1OC` (stereo unspecified) displayed an inhibition in test [3] of 41%.

In turn, `COc1cccc(CNC(=O)Cc2c(C(=O)O)[nH]c3ccc(Cl)cc23)c1` returned an inhibition in test [3] of 57%.

As for `COc1ccc(NC(=O)CC2(CC(=O)O)CCCCC2)cc1OC`, in test [1], the outcome was inactive.

In test [1], `Cc1ccc(S(=O)(=O)Nc2nnc(SCC(=O)Nc3ccc4c(c3)OCO4)s2)cc1` displayed an inhibition of 82%. In addition, in test [2], the IC50 was determined as 280 µM.

Consider `O=C(O)c1ccccc1C(=O)NCCCc1c(C(=O)O)[nH]c2cc3c(cc12)OCCO3`, for which the inhibition in test [1] is 36%.

In [1], `Cc1c(NS(=O)(=O)c2cccc(C(=O)NCc3ccncc3)c2)c(=O)n(-c2ccccc2)n1C` came in with an inhibition of 23%.

The compound `O=C(O)C/C(=C\c1cccc(C(F)(F)F)c1)c1nc2ccccc2s1` yielded an inhibition in [1] of 92%. Also, in test [2], the IC50 is 150 µM.

The compound `COCCNC(=O)c1ccc(NS(=O)(=O)c2cc(Cl)sc2Cl)cc1` displayed an inhibition in test [1] of 50%.

`CC(=O)Nc1ccc(S(=O)(=O)Nc2nc3n(n2)C(c2ccc(Cl)cc2)C=C(c2ccccc2)N3)cc1` (stereo unspecified): the outcome in test [7] was inactive.

In turn, `CC(=O)Nc1ccc(C(=O)O)cc1CO` gave an IC50 in test [6] of 540 µM.

In turn, `CC(=O)N[C@H]1C(O)CC(P(=O)(O)CCO[C@H]2[C@@H](O)[C@@H](CO)OC(O)[C@@H]2O)=C[C@@H]1O` (single isomer, unassigned) returned a concentration for half-maximal inhibition (IC50) in test [6] of 1500 µM. Against the preceding compound, the IC50 is about 2.8-fold higher.

As for `CC(=O)N[C@H]1[C@H]([C@H](O)[C@H](O)CO)OC(C(=O)O)=C[C@@H]1O` [NEU5AC2EN], the Ki in test [6] stood at 12300 µM.

On to `CCn1nc(NS(=O)(=O)c2ccc(C)cc2)c2cc3cc(C)ccc3nc21`, for which the result in [8] was inactive.

Consider `CC(=O)c1sccc1NC(=O)c1ccccc1C(=O)O`, for which the results for the inhibition in [1] and in test [9] were 79% and 32%, respectively. This compound had an IC50 in test [2] of 290 µM.

`CCOc1ccccc1/C=C(\CC(=O)O)c1nc2ccccc2s1` returned an inhibition in test [1] of 90%. Besides, the IC50 in test [4] stood at 420 µM; in test [2], 160 µM.

Compound `O=c1[nH]c(O)c(C(c2ccc3c(c2)CN2CCOCC2O3)c2c(O)[nH]c(=O)[nH]c2=O)c(=O)[nH]1` (stereo unspecified) came in with an inhibition in test [3] of 28%.

In test [6], `CCOP(=O)(O)C1=C[C@H](O)[C@@H](NC(C)=O)[C@H](OCCO)C1` displayed an IC50 of 5000 µM.

In [1], `CC1(C)SC2c3ccccc3C(=O)N2C1C(=O)NC(Cc1c[nH]c2ccccc12)C(=O)O` (stereo unspecified) yielded an inhibition of 23%.

For the compound `O=C(O)C1CC=C(Cl)CC1C(=O)NCC1OCCc2ccccc21` (stereo unspecified), the inhibition in test [1] came to 26%.

In test [10], `COc1ccc(Nc2nc3ccccc3nc2NS(=O)(=O)c2ccc(NC(C)=O)cc2)c(OC)c1` came in with an inhibition of 32%.

`CC(=O)Nc1ccc(S(=O)(=O)Nc2nc(-c3ccccc3)c(-c3ccccc3)o2)cc1`: the inhibition in [11] is 22%.

`CC(C)Oc1ccccc1/C=C(\CC(=O)O)c1nc2ccccc2s1` had an inhibition in test [1] of 92%. Besides, the values for the IC50 in [4] and in test [2] were 290 µM and 150 µM, respectively.

`Cc1ncc(COP(=O)(O)O)c(C=O)c1O` [PYRIDOXAL PHOSPHATE ANHYDROUS] showed a Ki in test [6] of 7300 µM. This lies in the millimolar range.

For the compound `COc1cccc(/C=C(\CC(=O)O)c2nc3ccccc3s2)c1`, the inhibition in test [1] was 91%. This compound also gave an IC50 in [2] of 310 µM.
